Source: PMC3479660 (Thrombosis and haemostasis, 2012)

Columns and labels:
P2Y12 receptor [1] = biological target: T1, P2Y12 receptor (Homo sapiens, UniProt Q9H244); test: [3H]PSB-0413 radioligand competition binding, Sf9 insect cell membranes; settings: for rank order of potency at labelled binding sites: unpublished data of the authors
washed platelets [2] = format: cell-based, human; settings: intermediates 30 μM vs 2-MeSADP 0.04 μM
human platelets [3] = test: LTA with PRP: LPA-stimulated platelet shape change; format: cell-based
Procedure, shortened: (§1)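 Turbidimetric light transmission aggregometry was run on human PRP normalised to 300,000 cells/μl. Platelets were pre-treated for 5 min with 30 μM test compound, then given 10 μM LPA. Shape change was taken from the traces (n=10). Aggregation was reported as mean platelet aggregation in % (n=8).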

human platelets [4] = test: LTA with PRP: LPA-stimulated platelet aggregation; format: cell-based; settings: 30 μM test compound pre-incubated, LPA 10 μM
Procedure, shortened: as §1

human platelets [5] = test: LTA: 2-MeSADP-stimulated platelet aggregation; format: cell-based; settings: for effect on 2-MeSADP-stimulated platelet aggregation: 30 μM test compound, 30 nM 2-MeS-ADP, PRP
Procedure, shortened: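 In human PRP (300,000 cells/μl), aggregation was stimulated with 2-MeSADP (30 nM) with or without 30 μM test compound. Full 2-MeSADP concentration-response curves were run alone or after pre-incubation with 15 or 30 μM test compound. Values were normalised to 2-MeSADP alone and EC50 was derived from the curves; n=6.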

human platelets [6] = test: LTA with PRP: TRAP-mediated platelet aggregation; format: cell-based; settings: 30 μM FPP, TRAP 15 μM
human platelets [7] = test: LTA with PRP: epinephrine-mediated platelet aggregation; format: cell-based; settings: 30 μM FPP, epinephrine 1 μM
Procedure, shortened: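 For light transmission aggregometry, human platelets were normalised to 300,000 cells/μl and exposed to 30 μM test compound before agonist. Epinephrine was added at 1 μM (n=15); the TRAP arm had n=7. Representative traces accompanied the bar data.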

washed platelets [8] = test: Calcium flux assay on platelets; format: cell-based, human; settings: 30 μM FPP
P2Y12 receptor [9] = biological target: T1, P2Y12 receptor; test: [35S]GTPγS binding in isolated platelet membranes; format: biochemical

T1 sequence (Q9H244 whole entry): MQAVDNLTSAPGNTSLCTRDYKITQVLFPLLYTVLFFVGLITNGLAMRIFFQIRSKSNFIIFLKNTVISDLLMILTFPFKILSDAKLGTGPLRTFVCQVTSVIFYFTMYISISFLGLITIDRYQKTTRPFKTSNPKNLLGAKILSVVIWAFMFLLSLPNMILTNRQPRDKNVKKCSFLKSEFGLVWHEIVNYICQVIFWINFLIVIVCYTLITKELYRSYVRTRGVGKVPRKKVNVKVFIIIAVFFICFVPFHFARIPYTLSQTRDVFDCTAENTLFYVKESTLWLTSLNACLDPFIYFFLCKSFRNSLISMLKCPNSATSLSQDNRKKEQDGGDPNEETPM

SMILES: Nc1ncnc2c1ncn2[C@@H]1O[C@H](COP(=O)(O)OP(=O)(O)O)[C@@H](O)[C@H]1O [ADP, adenosine diphosphate]
- extent of inhibition of [3H]PSB-0413 binding (P2Y12 receptor [1]): complete inhibition
- rank order of potency at labelled binding sites (P2Y12 receptor [1]): PSB-0739 ([21], [22]). >2-methylthio-ADP > ADP

SMILES: CC(C)=CCOP(=O)(O)OP(=O)(O)O.N.N.N [DMAPP, γ,γ-dimethylallyl pyrophosphate triammonium salt]
- antagonistic activity on platelets stimulated by 2-MeSADP (washed platelets [2]): Only FPP displayed a statistically significant effect

SMILES: CC(C)=CCCC(C)=CCCC(C)=CCOP(=O)(O)O.N.N [FMP, 3,7,11-trimethyl-2,6,10-dodecatrien-1-yl monophosphate ammonium salt]
- antagonistic activity on platelets stimulated by 2-MeSADP (washed platelets [2]): Only FPP displayed a statistically significant effect

SMILES: CC(C)=CCCC(C)=CCCC(C)=CCOP(=O)(O)OP(=O)(O)O.N.N.N [FPP, 3,7,11-Trimethyl-2,6,10-dodecatrien-1-yl pyrophosphate ammonium salt]
- effect on LPA-stimulated platelet shape change (human platelets [3]; 30 μM FPP, 10 μM LPA, p=0.017): potentiated
- platelet shape change, compound alone (human platelets [3]; FPP alone): unable to show an effect
- effect on LPA-stimulated platelet aggregation (human platelets [4]): no effect
- effect on 2-MeSADP-stimulated platelet aggregation (human platelets [5]): clear, concentration-dependent inhibition
- inhibition at 10 µM (human platelets [5]; Homo sapiens, Platelet, read-out: inhibition of 2-MeSADP-stimulated aggregation): 40 ± 5%
- effect on TRAP-stimulated platelet aggregation (human platelets [6]): unaffected
- effect on epinephrine-stimulated platelet aggregation (human platelets [7]): unaffected
- antagonistic activity on platelets stimulated by 2-MeSADP (washed platelets [2]): statistically significant effect
- effect on ADP-stimulated calcium signalling (washed platelets [8]; 5 μM ADP): no statistical significance
- effect on thrombin-stimulated calcium signalling (washed platelets [8]; thrombin 0.5 U/ml): no statistical significance
- IC50 (P2Y12 receptor [9]): 45 µM
- effect of compound alone on [35S]GTPγS binding (P2Y12 receptor [9]; FPP 1 M alone (so in the source)): small, but significant, increase
- concentrations at which FPP independently stimulated [35S]GTPγS binding (P2Y12 receptor [9]; platelet membranes): below 6 μM
- IC50 (P2Y12 receptor [1]): 65.8 µM
- extent of inhibition of [3H]PSB-0413 binding (P2Y12 receptor [1]): partial inhibition
- maximal inhibition of [3H]PSB-0413 binding (P2Y12 receptor [1]; very high concentrations): 30–40%

SMILES: CC(C)=CCC/C(C)=C/CC/C(C)=C/CC/C(C)=C/COP(=O)(O)OP(=O)(O)O.N.N.N [GGPP, all trans-3,7,11,15-tetra-methyl-2,6,10,14-hexadecatetraenyl pyrophosphate ammonium salt]
- antagonistic activity on platelets stimulated by 2-MeSADP (washed platelets [2]): Only FPP displayed a statistically significant effect

SMILES: CC(C)=CCC/C(C)=C/COP(=O)(O)OP(=O)(O)O.N.N.N [GPP, trans-3,7-dimethyl-2,6-octadienyl pyrophosphate ammonium salt]
- antagonistic activity on platelets stimulated by 2-MeSADP (washed platelets [2]): Only FPP displayed a statistically significant effect

SMILES: C=C(C)CCOP(=O)(O)OP(=O)(O)O.N.N.N [IPP, isopentenyl pyrophosphate triammonium salt]
- antagonistic activity on platelets stimulated by 2-MeSADP (washed platelets [2]): Only FPP displayed a statistically significant effect

SMILES: CCCCC/C=C\C/C=C\C/C=C\C/C=C\CCCC(=O)NCC(=O)O [NAG, N-arachidonoylglycine, reference compound]
- effect on LPA-stimulated platelet aggregation (human platelets [4]): No statistically significant inhibitory effect
- effect on 2-MeSADP-stimulated platelet aggregation (human platelets [5]): without effect

SMILES: Nc1c(S(=O)(=O)[O-])cc(Nc2ccc(Nc3ccccc3)c(S(=O)(=O)[O-])c2)c2c1C(=O)c1ccccc1C2=O.[Na+].[Na+] [PSB-0739, 1-amino-4-[4-phenylamino-sulfophenylamino]-9,10-dioxo-9,10-dihydroanthracene-2-sulfonic acid disodium salt]
- extent of inhibition of [3H]PSB-0413 binding (P2Y12 receptor [1]): complete inhibition
- rank order of potency at labelled binding sites (P2Y12 receptor [1]): PSB-0739 ([21], [22]). >2-methylthio-ADP > ADP

SMILES: CCCSc1nc(N[C@@H]2C[C@H]2c2ccc(F)c(F)c2)c2nnn([C@@H]3C[C@H](OCCO)[C@@H](O)[C@H]3O)c2n1 [ticagrelor, Ticagrelor, reference compound]
- effect on 2-MeSADP dose response curve of [35S]GTPγS binding (P2Y12 receptor [9]; 60 nM ticagrelor): right-shifted the dose response curve
- effect on FPP-stimulated [35S]GTPγS binding (P2Y12 receptor [9]; 10 μM ticagrelor): readily blocked
